# Most compounds without a hit are left out; they make up all but 3.7% or so of the library.
# Calpain2 inh: inhibitors of pig calpain II. purified calpain II, fluorogenic peptide substrate, 30 min. inhibition, % at 16 µM. actives 0.37% (n = 220,000). AID 1236;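 active = inhibition above about 50%, limit read from the data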
# ROMK mod: human ROMK K+ channel modulation, primary screen; Tet-inducible ROMK, thallium flux fluorescence; actives lie on both sides; AID 1918; actives 2% (n = 130,000); P48048; B-score at 10 µM;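 active = signal ratio slope over the read window, or its plate-corrected B-score, at least 3 SD from the plate mean, either direction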;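 also: B-score of the F/F0 ratio slope over 7 to 12 s after thallium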
# Mdm2 ligase inh: Mdm2 E3 ligase (human) inhibition | cell-based MDM2 ubiquitination luciferase reporter, 2 h; 0 = plate control, 100 = twice control, blank-subtracted | signal enhancement, % at 5 µM | Q00987 | actives 0.11% (n = 210,000) | AID 1230;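 active = signal enhancement of 30% or more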;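 also: luminescence tracks abundance of the self-degrading MDM2-luciferase fusion protein; higher signal means inhibition of MDM2 E3 ligase activity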
#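 Material: stable MDM2–luciferase fusion reporter cells / Quantity: 2000 cells/well / Dosing: single 5 µM compound dose, 0.2% final DMSO / Buffer or medium: DMEM / Schedule: 4 h cell settling then 2 h compound exposure, 37 °C / Detection: luminescence with SteadyLite reagent, 15 min at room temperature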
# Cl transport mod: modulators of human KCC2 chloride dependent transport; Q9H2X9; KCC2 cells, thallium flux FluoZin-2 fluorescence; B-score of Tl+ flux slope (higher = more flux/activation; lower = inhibition) at 10 µM; actives 2.2% (n = 190,000);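 active = thallium flux slope and its plate-corrected score both differing from the plate sample mean at a set confidence after two filtering rounds, in either direction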;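 also: slope of fluorescence scaled to starting intensity during 10 to 20 s after thallium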
# Target sequence (Q9H2X9 whole entry, looked up): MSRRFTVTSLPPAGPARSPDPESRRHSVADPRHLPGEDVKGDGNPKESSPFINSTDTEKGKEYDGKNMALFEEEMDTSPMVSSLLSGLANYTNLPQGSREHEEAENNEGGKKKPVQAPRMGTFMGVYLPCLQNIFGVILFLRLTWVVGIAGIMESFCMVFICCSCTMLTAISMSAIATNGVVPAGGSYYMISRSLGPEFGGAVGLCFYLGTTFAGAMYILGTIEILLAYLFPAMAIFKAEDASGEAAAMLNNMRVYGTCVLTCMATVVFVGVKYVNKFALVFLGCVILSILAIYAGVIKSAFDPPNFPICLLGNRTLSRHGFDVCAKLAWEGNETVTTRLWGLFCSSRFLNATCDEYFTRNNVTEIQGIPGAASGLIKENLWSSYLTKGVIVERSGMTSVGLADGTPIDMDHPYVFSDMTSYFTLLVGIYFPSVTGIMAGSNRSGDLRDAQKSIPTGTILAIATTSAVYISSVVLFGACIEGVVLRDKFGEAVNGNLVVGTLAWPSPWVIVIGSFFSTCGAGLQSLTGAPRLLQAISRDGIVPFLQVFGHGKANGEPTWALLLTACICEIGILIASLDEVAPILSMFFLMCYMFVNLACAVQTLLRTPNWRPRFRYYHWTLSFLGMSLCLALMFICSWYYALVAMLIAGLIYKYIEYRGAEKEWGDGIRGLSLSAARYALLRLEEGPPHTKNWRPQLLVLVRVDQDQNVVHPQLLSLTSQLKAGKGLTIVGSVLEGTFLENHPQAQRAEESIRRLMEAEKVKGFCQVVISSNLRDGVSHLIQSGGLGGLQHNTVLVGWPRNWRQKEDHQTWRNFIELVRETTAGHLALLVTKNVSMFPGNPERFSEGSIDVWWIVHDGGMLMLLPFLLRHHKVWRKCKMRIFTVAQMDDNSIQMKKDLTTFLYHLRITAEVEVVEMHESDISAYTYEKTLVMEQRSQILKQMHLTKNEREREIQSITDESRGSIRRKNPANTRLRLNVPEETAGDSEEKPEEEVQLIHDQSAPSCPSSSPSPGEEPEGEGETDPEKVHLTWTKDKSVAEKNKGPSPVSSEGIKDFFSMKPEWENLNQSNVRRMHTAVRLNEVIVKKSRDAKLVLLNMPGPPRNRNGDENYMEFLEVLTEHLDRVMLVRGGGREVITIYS
# PKD1 kinase inh: blocks activity of human protein kinase D1. actives 0.056% (n = 200,000). Q15139. AID 797. inhibition, % (concentration not given with the values). PKD1 kinase fluorescence polarization assay; in the data active = inhibition above about 50%
# Arbovirus inh: arbovirus infection inhibition. arbovirus infection cell-based antiviral screen. inhibition, % at 10 µM. actives 0.37% (n = 200,000); in the data active = inhibition above about 30%
# KCC2 secondary: KCC2 (human) modulation, secondary assay | shares compounds with Cl transport mod | HEK293-KCC2, thallium flux, FluoZin2 fluorescence; active compounds read high | normalised thallium flux (F/F0 slope) at 10 µM | actives 15% (n = 3,700);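 active = thallium flux slope above the same plate's solvent-only control mean plus 3 SD; inconclusive = the two replicate wells disagree; inactive = no significant difference from solvent-only control wells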
# KCC2 bumet counter: bumetanide-insensitive thallium flux in KCC2 cells with ouabain, counter-screen; normalized thallium flux at 10 µM; shares compounds with Cl transport mod; HEK293-KCC2 + bumetanide/ouabain, thallium flux FluoZin2; active compounds read high; actives 49% (n = 3,700);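 active = thallium entry rate above the same plate's blocked-transporter control wells by more than 3 SD; inconclusive = the two repeat wells disagree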;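 also: raw slope of fluorescence over initial fluorescence between 10 and 20 s after thallium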
# KCC2 secondary2: KCC2 (human) modulation, second secondary assay; actives 23% (n = 3,700); shares compounds with Cl transport mod; normalized thallium flux at 10 µM; HEK293-KCC2, thallium flux FluoZin2 fluorescence; actives lie on both sides; F/F0 rise rate, 10–20 s post-thallium;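 active = thallium flux slope more than 3 SD above or below the plate's solvent-only control mean, mostly below; inconclusive = the two repeat wells disagreed; inactive = no significant shift from solvent-only controls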;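 also: raw slope with 0.1% DMSO as baseline and bumetanide as block control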
# HEK counter1: counter-screen for KCC2 modulators: effect in parental HEK293 cells; shares compounds with Cl transport mod; thallium flux FluoZin2, ouabain; baseline-ratio fluorescence slope, 10–20 s after thallium; thallium flux rate (normalised fluorescence) at 10 µM; actives 46% (n = 3,700); AID 1716;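 active = thallium flux rate significantly above the same plate's solvent-only control wells, beyond their mean plus 3 SD; inconclusive = the two replicate wells gave conflicting results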
# KCC2 retest ouab: confirmation of human KCC2 modulators with ouabain. shares compounds with Cl transport mod. HEK293-KCC2, thallium flux FluoZin2 fluorescence; bidirectional: low = inhibitor, high = activator. raw Tl+ flux slope (below DMSO = inhibition, above = activation) at 10 µM. actives 48% (n = 3,700);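 active = thallium flux slope beyond 3 SD from same-plate DMSO control mean in most replicates, usually higher, sometimes lower; inconclusive = repeat tests gave conflicting results; inactive = no significant difference from controls in most replicates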;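 also: slope of initial-normalized fluorescence between seconds 10 and 20 after thallium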
# HEK293 Tl flux2: parental HEK flux effect, counter-screen 2; shares compounds with Cl transport mod; HEK293 parental, thallium flux FluoZin-2 fluorescence slope; thallium flux slope at 10 µM; actives 33% (n = 3,700);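 active = thallium flux slope above the same plate's solvent-control mean plus 3 SD in both duplicate wells; inconclusive = duplicate wells that disagreed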;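 also: run without ouabain in cells lacking the KCC2 cotransporter; slope of fluorescence scaled to its starting value between 10 and 20 s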
# * marks the source's active call; other numbers are inactive results; ? = inconclusive; · = not tested or not shown.
SMILES,Calpain2 inh,ROMK mod,Mdm2 ligase inh,Cl transport mod,PKD1 kinase inh,Arbovirus inh,KCC2 secondary,KCC2 bumet counter,KCC2 secondary2,HEK counter1,KCC2 retest ouab,HEK293 Tl flux2
O=C(O)CC/C(=C\c1cccc(NC(=O)c2ccccc2Cl)c1)c1nc2ccccc2s1,-323.5,0.374,-10.9,-2.34*,-9.8,28.1,0.00704,0.00514,?,0.00767,?,0.0118
Cc1ccc(-c2cc(Cc3ccccn3)c(=O)[nH]n2)cc1,-7.8,0.00329,-5.0,-1.84,·,·,0.0117,0.00863*,0.0323,0.00712,0.0207,0.0106
COc1ccc(OCC(=O)N2CCN(C(=O)c3ccc([N+](=O)[O-])cc3)CC2)cc1,-21.5,-0.0591,-0.9,0.868,1.9,-1.2,·,·,·,·,·,·
CC(=O)/C(=N\Nc1ccccc1)Sc1cccc2cccnc12,38.2,-0.0796,-11.1,-2.08,-2.1,-1.3,·,·,·,·,·,·
COC(=O)C1=C(C)N=C2SC(C#N)=C(N)N2C1c1ccc(OC)cc1 (stereo unspecified),-223.8,0.0042,-9.3,-0.0612,14.4,-0.5,·,·,·,·,·,·
CCOc1ccc(CN(C(=O)c2oc3ccccc3c2C)C2CCS(=O)(=O)C2)cc1 (stereo unspecified),-0.9,·,-14.5,-0.255,-0.5,-9.6,0.00597,0.00431,0.0304,0.00699,0.0175,0.0112
C/C(=N\NC(=S)Nc1cccc(C)c1)c1cc2ccccc2o1,33.5,-0.0362,-0.7,26.2*,5.3,-9.1,0.00639,0.0772*,0.051*,0.0379*,0.0583*,0.041*
O=C1CCCC/C1=N\Nc1ccc(C2CCCCC2)cc1,12.7,·,-34.6,0.828,·,·,·,·,·,·,·,·
CCOC(=O)c1sc2ncnc(NCC(c3cccs3)N(C)C)c2c1C (stereo unspecified),-85.8,·,-32.1,·,6.7,-5.3,0.0412*,0.166*,0.0464*,0.0927*,0.0861*,0.035*
CC(C)(C)NC(=O)C(c1ccccn1)N(C(=O)C1CSC(=O)C1)c1ccccc1F (stereo unspecified),-11.4,0.0489,-11.1,0.0713,-1.6,-0.3,·,·,·,·,·,·
COCC(=O)Nc1ccc(S(=O)(=O)Nc2cc(C)nc(C)n2)cc1,-12.9,·,-4.4,-0.00823,-4.6,7.1,·,·,·,·,·,·
CCCC(=O)Nc1cc(OC)c(C(=O)OC)cc1Cl,-15.7,0.515,-14.2,1.44,-0.2,1.6,·,·,·,·,·,·
COC(=O)c1cnc(NNC(=O)c2ccc([N+](=O)[O-])cc2)nc1C(F)(F)F,12.9,·,-9.9,3.51*,·,·,0.00921,0.0109*,0.0324,?,0.0212,0.0115
CN(NS(=O)(=O)c1ccc(Br)cc1)c1nc(C(F)(F)F)nc2ccccc12,34.4,·,2.9,-3.79*,-7.6,-7.7,0.00665,0.00589,0.029,0.00615,0.018*,0.00978
CC1CCN(C(=O)CSc2ccc(-c3ccccc3)nn2)CC1,15.6,0.128,-10.1,-3.16*,5.0,0.2,?,0.00673,0.0311,0.00755,0.0158*,0.0109
COc1ccc(OC)c(NC(=O)CC(NC(C)=O)c2ccccc2)c1 (stereo unspecified),-29.3,1.29,10.4,1.27,3.8,3.2,·,·,·,·,·,·
CCCc1cc(-c2n[nH]c(=S)n2CC)cs1,-24.3,1.65,13.2,·,-4.9,0.8,0.0132*,0.0204*,0.0314,0.0136*,0.0258,0.0119*
O=C(NCc1cccnc1)c1ccc(Br)s1,-15.5,·,·,0.262,·,·,·,·,·,·,·,·
CC(C)Cn1c(-c2csc3ccccc23)n[nH]c1=S,36.3,·,-34.2,4.85*,4.6,1.1,0.00616,0.0192*,0.0338,0.0178*,?,0.0147*
COc1ccc(CCC(=O)Nc2ccccc2C(F)(F)F)cc1,-2.9,0.284,-10.8,-0.139,1.8,-3.3,·,·,·,·,·,·
O=C(Nc1ccccc1C(=O)Nc1nnc(C(F)(F)F)s1)c1ccccc1,32.5,·,-36.2,3.19*,·,·,?,0.022*,0.033,?,0.0193,0.0113
CCN(CC)C(=O)/C(=C/c1cccc([N+](=O)[O-])c1)NC(=O)c1ccco1,-10.2,-0.487,-11.6,0.22,-0.5,-1.8,·,·,·,·,·,·
COc1ccc(C(=O)NNC(=O)C(=O)Nc2ccc(C)c(Cl)c2)cc1,-38.5,0.105,6.1,47.5*,7.3,5.2,0.0104*,0.0672*,0.0536*,0.0572*,0.0601*,0.0513*
CS(=O)(=O)N(CC(=O)N1CCCC1)c1ccc2c(c1)OCCO2,-2.4,-0.0325,-0.2,·,2.2,12.6,0.0073,0.00505,0.0302,0.00839,0.0179,0.0114
Cc1onc(-c2cccc(Cl)c2Cl)c1C(=O)O/N=C(\N)c1ccc([N+](=O)[O-])o1,-3.1,·,-44.4,-4.89*,·,·,0.00699,0.00326,?,0.00481*,0.0169,0.00786*
SMILES,Calpain2 inh,ROMK mod,Mdm2 ligase inh,Cl transport mod,PKD1 kinase inh,Arbovirus inh,KCC2 secondary,KCC2 bumet counter,KCC2 secondary2,HEK counter1,KCC2 retest ouab,HEK293 Tl flux2
CCC(C)(C)n1nnnc1C(c1cc2cc(C)ccc2[nH]c1=O)N1CCCC1 (stereo unspecified),-15.9,·,-21.1,-0.0147,-11.6,8.6,·,·,·,·,·,·
O=C(CC12CC3CC(CC(C3)C1)C2)NCO,-45.5,0.109,-6.6,1.09,-18.7,0.2,·,·,·,·,·,·
O=c1cc(-c2c(F)c(F)c(F)c(F)c2F)oc2c(F)c(F)c(F)c(F)c12,-9.8,·,-14.8,-2.72*,-6.1,-28.0,0.00678,?,0.0308,0.00783,0.0196,0.0107
S=c1[nH]nc(Cc2cccc3ccccc23)o1,6.4,-0.375,-9.3,-8.04*,-1.8,2.3,0.00585,0.00518,0.0153*,0.00765,?,0.01
O=C(O)CC/C(=C\c1ccccc1[N+](=O)[O-])c1nc2ccccc2s1,-16.6,-1.29,-6.9,-4.07*,2.9,10.6,0.00924,0.00715,?,0.00651,0.0122*,0.0101
COc1ccc(NC(=S)N(CCCN2CCC(C)CC2)Cc2cccs2)cc1,0.8,-0.381,-6.3,0.0474,5.9,-2.6,·,·,·,·,·,·
CCN(CC)CC#CCOC(=O)C(O)(c1ccccc1)C1CCCCC1 (stereo unspecified),30.4,·,·,1.29,0.5,9.1,0.00853,0.00584,0.0346,0.00779,0.0211,0.0109
Cc1cccc(-c2nc(=S)c3c(n2Cc2ccco2)CCCC3)c1,1.8,0.0105,-5.9,20.9*,-9.0,9.3,0.0064,0.0207*,0.0322,0.0175*,0.0316*,0.0154*
Cc1ccc(C)c(/C=C(\C(=O)O)c2ccc(S(=O)(=O)N3CCCCC3)s2)c1,-27.7,-0.161,-2.6,-2.52,-7.5,8.5,·,·,·,·,·,·
